The source made the active and inactive calls. No cut-off for these calls is given here.

A word on the IC50: it is the point on the concentration scale where inhibition reaches its midpoint. The term inhibition denotes the relative decrease from the control value, in per cent.

For one assay, the system named is MCF7. In words: Antiproliferative activity against human MCF7 cells assessed as inhibition of cell growth incubated for 48 hrs by MTT assay. The class given is functional, cell-based. The following applies: MCF7, 48 h. The method in brief: (§1)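 MTT read-out. Cells seeded at 5.0 × 10⁴ cells/ml and cultured 24 h, then exposed to the drug over a range of concentrations for 48 h, with matching DMSO as control. MTT (5 mg/ml) added for 4 h, supernatant removed, formazan dissolved in DMSO, OD read at 570 nm. Run in triplicate, mean ± SD (n = 3).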

Another assay concerns HepG2. The assay is described as follows: Antiproliferative activity against human HepG2 cells assessed as inhibition of cell growth incubated for 48 hrs by MTT assay. In kind it is functional, cell-based. As to conditions: HepG2, 48 h. Summed up: as §1
(In general: Tetrazolium assays rely on reduction of a dye to a coloured formazan, in cell work by metabolically active cells.)

Assay [1] has as its system A549. The assay is described as follows: Antiproliferative activity against human A549 cells assessed as inhibition of cell growth at 1.5 uM incubated for 48 hrs by MTT assay relative to control. In kind it is functional. As to conditions: A549, 48 h; for inhibition of growth at 1.5 µM: read-out: GI.
Assay [2] has as its system A549. In words: Antiproliferative activity against human A549 cells assessed as inhibition of cell growth incubated for 48 hrs by MTT assay. In kind it is functional, cell-based. As to conditions: A549, 48 h. Summed up: as §1
The next assay deals with HOS. The assay is described as follows: Antiproliferative activity against human HOS cells assessed as inhibition of cell growth incubated for 48 hrs by MTT assay. The class given is functional, cell-based. Summed up:
as §1

Assay [3] concerns A549. The assay is described as follows: Antiproliferative activity against human A549 cells assessed as inhibition of cell growth at 0.5 uM incubated for 48 hrs by MTT assay relative to control. In kind it is functional. As to conditions: A549, 48 h, read-out: GI.
The test system of assay [4] is A549. In words: Induction of apoptosis in human A549 cells assessed as viable cells at 1.2 uM incubated for 48 hrs by Annexin V-FITC and PI staining based flow cytometric analysis (reference value: 95.5%). The class given is functional. The following applies: A549, 48 h, read-out: Activity. Summed up:
(§2)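 A549 cells (4×10^5 per 6 cm dish) cultured 24 h, then treated 48 h with compound or DMSO. Cells gently harvested, washed twice in cold PBS, resuspended in binding buffer with Annexin V and PI, stained 15 min at room temperature in the dark, analysed by flow cytometry. Mean ± SD, n = 3.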
On the technique in general: Flow cytometry measures light scatter and fluorescence of single cells or particles in a stream.

Assay [5] has as its target Heat shock protein HSP 90-alpha (Homo sapiens) (UniProt P07900). In words: Inhibition of ATP binding to human HSP90 alpha at 5 to 10 uM preincubated for 30 mins followed by gamma phosphate-linked ATP sepharose addition and measured after 30 mins by ATP-binding sepharose assay based western blot analysis. The method in brief: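 Purified human Hsp90α incubated on ice 30 min with compound or DMSO in 10 mM Tris-HCl pH 7.5, 50 mM KCl, 5 mM MgCl2, 2 mM DTT, 20 mM Na2MoO4, 0.01% NP-40. γ-phosphate-linked ATP-Sepharose then added, 30 min at 37 °C with frequent mixing. Resin washed and pelleted, bound Hsp90α detected by SDS-PAGE/Western blot.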
In general terms: Immunoblotting shows a protein as a band on a membrane.

Assay [6] has as its system A549. In words: Induction of apoptosis in human A549 cells assessed as early apoptotic cells at 1.2 uM incubated for 48 hrs by Annexin V-FITC and PI staining based flow cytometric analysis (reference value: 0.5%). The class given is functional. The method in brief:
as §2

Assay [7] addresses T1, Hsp90 co-chaperone Cdc37 (Homo sapiens) (UniProt Q16543).
T1 sequence (whole entry): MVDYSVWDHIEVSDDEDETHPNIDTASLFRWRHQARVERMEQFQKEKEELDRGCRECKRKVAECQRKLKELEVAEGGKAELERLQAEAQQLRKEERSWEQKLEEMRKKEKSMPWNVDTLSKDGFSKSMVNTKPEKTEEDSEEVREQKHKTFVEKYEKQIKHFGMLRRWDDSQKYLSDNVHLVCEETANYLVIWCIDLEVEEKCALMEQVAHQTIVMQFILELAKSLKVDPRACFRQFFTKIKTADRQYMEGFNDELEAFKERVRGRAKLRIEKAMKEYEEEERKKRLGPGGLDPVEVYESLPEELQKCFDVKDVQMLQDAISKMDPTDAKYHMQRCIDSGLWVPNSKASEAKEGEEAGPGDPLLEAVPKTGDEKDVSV
In words: Binding affinity to Cdc37 in human A549 cells assessed as inhibition of HSP90-Cdc37 interaction by measuring decrease in CDK4 protein level at 5 uM incubated for 12 hrs by Western blot analysis. The class given is cell-based. Summed up: (§3)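 A549 cells seeded 5×10^5 per 6 cm dish, grown 12 h, then exposed to compound or DMSO for 12 h. Lysates adjusted to 3 mg/ml protein (BCA), run on 10% SDS-PAGE, immunoblotted for p-Akt and Cdk4. Band levels quantified against Hsp90 loading control. Three separate experiments, mean ± SD.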

The subject of assay [8] is A549. In words: Induction of apoptosis in human A549 cells assessed as necrotic cells at 1.2 uM incubated for 48 hrs by Annexin V-FITC and PI staining based flow cytometric analysis (reference value: 1.0%). In kind it is functional. The method in brief: as §2
Assay [9] concerns the target T1, Hsp90 co-chaperone Cdc37 (Homo sapiens). The assay is described as follows: Binding affinity to Cdc37 in human A549 cells assessed as inhibition of HSP90-Cdc37 interaction by measuring decrease in Akt phosphorylation level at 5 uM incubated for 12 hrs by Western blot analysis. In kind it is cell-based. The method in brief:
as §3

Assay [10] deals with A549. The assay is described as follows: Induction of apoptosis in human A549 cells assessed as late apoptotic cells at 1.2 uM incubated for 48 hrs by Annexin V-FITC and PI staining based flow cytometric analysis (reference value: 3.0%). In kind it is functional. Summed up: as §2

Consider `COc1ccc(/C(C#N)=C/C(=O)OCCOC(=O)[C@]2(C)CC[C@]3(C)CC[C@]4(C)C5=CC=C6C(=CC(=O)C(O)=C6C)[C@]5(C)CC[C@@]4(C)[C@@H]3C2)cc1`, for which the 50% inhibitory concentration (IC50) is 970 nM in the assay with MCF7, 970 nM in the assay with HepG2, 1790 nM in the assay with A549 [2] and 1140 nM with HOS. Moreover, the inhibition of growth at 1.5 µM in the assay on A549 [1] is 48.1%.

Take `CC1=C(O)C(=O)C=C2C1=CC=C1[C@@]2(C)CC[C@@]2(C)[C@@H]3C[C@](C)(C(=O)OCCOC(=O)/C=C(\C#N)c4ccc(F)cc4)CC[C@]3(C)CC[C@]12C`: the half-maximal inhibitory concentration (IC50) stood at 2350 nM with MCF7, 3890 nM in the assay with HepG2, 1020 nM in the assay on A549 [2] and 2180 nM in the assay with HOS. Further, the inhibition of growth at 1.5 µM with A549 [1] turned out to be 65.9%.

As for `COc1ccc(/C(C#N)=C/C(=O)OCCCOC(=O)[C@]2(C)CC[C@]3(C)CC[C@]4(C)C5=CC=C6C(=CC(=O)C(O)=C6C)[C@]5(C)CC[C@@]4(C)[C@@H]3C2)cc1`, the IC50 was 1100 nM in the assay with MCF7, 1270 nM with HepG2, 1090 nM in the assay with A549 [2] and 1750 nM with HOS. For the same compound, in the assay on A549 [1], the inhibition of growth at 1.5 µM came out at 53.4%.

In the case of `COC(=O)CSC1C=C2C(C)(CC[C@@]3(C)[C@@H]4C[C@](C)(C(=O)OCCCOC(=O)/C=C(\C#N)c5ccc(F)cc5)CC[C@]4(C)CC[C@]23C)c2cc(OC(C)=O)c(OC(C)=O)c(C)c21` (single isomer, unassigned), in the assay with A549 [3], the inhibition of growth at 0.5 µM was 20.5%.

With `CC1=C(O)C(=O)C=C2C1=CC=C1[C@@]2(C)CC[C@@]2(C)[C@@H]3C[C@](C)(C(=O)OCCOC(=O)/C=C(\C#N)c4ccccc4)CC[C@]3(C)CC[C@]12C`, the IC50 in the assay with MCF7 is 700 nM; with HepG2 it was 650 nM; in the assay on A549 [2] it was 1020 nM; with HOS, 540 nM. Besides, the inhibition of growth at 1.5 µM in the assay on A549 [1] worked out at 59.6%.

As to `CC1=C(O)C(=O)C=C2C1=CC=C1[C@@]2(C)CC[C@@]2(C)[C@@H]3C[C@](C)(C(=O)O)CC[C@]3(C)CC[C@]12C` [CELASTROL], the viability at 1.2 µM with A549 [4] amounted to 73%. Besides, the 50% inhibitory concentration (IC50) with MCF7 worked out at 2040 nM; in the assay on HepG2 it was 3180 nM; with A549 [2], 1480 nM; in the assay on HOS it was 1460 nM. Moreover, in assay [5], the inhibition entry is “inactive”. Also, the inhibition at 1.5 µM in the assay on A549 [1] is 48%. The results for the Activity with A549 [6], with A549 [8] and in the assay on A549 [10] were 7.5%, 3.9% and 15.6%, respectively. Moreover, the inhibition entry in assay [7] and in assay [9] was “Active” throughout.

Regarding `CC1=C(O)C(=O)C=C2C1=CC=C1[C@@]2(C)CC[C@@]2(C)[C@@H]3C[C@](C)(C(=O)OC/C=C/COC(=O)/C=C(\C#N)c4ccc(F)cc4)CC[C@]3(C)CC[C@]12C`, the IC50 in the assay with MCF7 stood at 1110 nM; in the assay with HepG2, 2740 nM; in the assay with A549 [2], 1840 nM; in the assay with HOS, 1330 nM.

Regarding `CC1=C(O)C(=O)C=C2C1=CC=C1[C@@]2(C)CC[C@@]2(C)[C@@H]3C[C@](C)(C(=O)OCCCOC(=O)/C=C(\C#N)c4ccccc4)CC[C@]3(C)CC[C@]12C`, the IC50 was determined as 980 nM in the assay on MCF7, 760 nM with HepG2, 1410 nM in the assay on A549 [2] and 450 nM in the assay with HOS. In addition, the inhibition of growth at 1.5 µM in the assay with A549 [1] amounted to 53.7%.

Take `COc1ccc(/C(C#N)=C/C(=O)OC/C=C/COC(=O)[C@]2(C)CC[C@]3(C)CC[C@]4(C)C5=CC=C6C(=CC(=O)C(O)=C6C)[C@]5(C)CC[C@@]4(C)[C@@H]3C2)cc1`: the IC50 in the assay on MCF7 turned out to be 1440 nM; with HepG2 it was 2710 nM; in the assay with A549 [2], 1340 nM; with HOS, 1790 nM.

(Values after ChEMBL document CHEMBL4376838, “Discovery of Novel Celastrol Derivatives as Hsp90-Cdc37 Interaction Disruptors with Antitumor Activity” (J Med Chem, 2019).)
